Laboratory results reported in ChEMBL document CHEMBL3868583, “6-Aryl substituted 4-(4-cyanomethyl) phenylamino quinazolines as a new class of isoform-selective PI3K-alpha inhibitors” (Eur J Med Chem, 2016).

What was measured:
Mus musculus [1] = test: Toxicity in Swiss mouse implanted with Swiss mouse EAT cells assessed as body weight at 25 mg/kg, ip administered for 1 to 9 days measured on day 1 (reference value: 21.6 g); assay type: organism-based; settings: in vivo
MCF7 [2] = test: Induction of apoptosis in human MCF7 cells assessed as loss of mitochondrial membrane potential at 30 uM after 24 hrs by rhodamine-123-staining based FACS analysis (reference value: 7 % ); assay type: functional
Summary of the method: (§1)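 Cells (MCF-7 or PC-3) exposed to indicated concentrations for 24 h; rhodamine-123 (5 µM) added 1 h before end. Cells collected, PBS-washed; fluorescence of 10,000 events read in FL-1 by flow cytometry, loss of mitochondrial potential scored as decreased intensity.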

MCF7 [3] = test: Induction of cell cycle arrest in human MCF7 cells assessed as accumulation at G2 phase at 10 uM after 24 hrs by propidium iodide-staining based FACS analysis (reference value: 20 %); assay type: functional
Summary of the method: (§2)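 MCF-7 or PC-3 cells treated at indicated concentrations for 24 h, pelleted, PBS-washed, fixed in ice-cold 70% ethanol overnight at 4 °C. RNase 0.2 mg/mL 1 h at 37 °C, propidium iodide 10 µg/mL 30 min dark. 10,000 events (FL2-A vs FL2-W) by flow cytometry; fractions in apoptosis/sub-G1, G1, S, G2-M.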

MCF7 [4] = test: Induction of cell cycle arrest in human MCF7 cells assessed as apoptotic cells at 10 uM after 24 hrs by propidium iodide-staining based FACS analysis (reference value: 8 %); assay type: functional; summary of the method: as §2
MCF7 [5] = test: Induction of apoptosis in human MCF7 cells assessed as loss of mitochondrial membrane potential at 20 uM after 24 hrs by rhodamine-123-staining based FACS analysis (reference value: 7 % ); assay type: functional; summary of the method: as §1
[6] = Downregulation of PI3Kdelta expression in human MCF7 cells at 30 uM by Western blot analysis; assay type: functional, cell-based
Summary of the method: (§3)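 MCF-7 or PC-3 cells (2 × 10^6) treated with compound, lysed (1 × 10^6 cells) in cold NP-40 buffer with protease inhibitors 30 min on ice, 12,000 g 10 min 4 °C. 50 µg protein per lane on SDS-PAGE, PVDF transfer, 5% milk block, primary antibody 2 h, HRP secondary 1 h, ECL on film; β-actin internal control.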

MCF7 [7] = test: Induction of apoptosis in human MCF7 cells assessed as loss of mitochondrial membrane potential at 10 uM after 24 hrs by rhodamine-123-staining based FACS analysis (reference value: 7 % ); assay type: functional; summary of the method: as §1
Mus musculus [8] = test: Toxicity in Swiss mouse implanted with Swiss mouse EAT cells assessed as body weight at 25 mg/kg, ip administered for 1 to 9 days measured on day 9 (reference value: 22.8 g); assay type: organism-based; settings: in vivo
MCF7 [9] = test: Induction of cell cycle arrest in human MCF7 cells assessed as accumulation at G1 phase at 30 uM after 24 hrs by propidium iodide-staining based FACS analysis (reference value: 50 %); assay type: functional; summary of the method: as §2
[10] = Downregulation of PI3Kgamma expression in human MCF7 cells at 30 uM by Western blot analysis; assay type: functional, cell-based; summary of the method: as §3
[11] = Downregulation of PI3Kalpha expression in human MCF7 cells at 30 uM by Western blot analysis; assay type: functional, cell-based; summary of the method: as §3
Mus musculus [12] = test: Toxicity in Swiss mouse implanted with Swiss mouse EAT cells assessed as mortality at 15 mg/kg, ip administered for 1 to 9 days measured on day 9 and 13; assay type: organism-based; settings: in vivo
Summary of the method: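 EAC cells harvested from 8–10-day ascitic Swiss mice; 1×10^7 cells injected intramuscularly into right thigh of Swiss male mice on day 0. Randomized next day: treated n=7, saline control n=10 (0.2 ml i.p.). Dosing i.p. days 1–9. […] Body weight and mortality tracked.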

[13] = Downregulation of PI3Kgamma expression in human PC3 cells at 30 uM by Western blot analysis; assay type: functional, cell-based; settings: PC-3; summary of the method: as §3
PC-3 = test: Induction of cell cycle arrest in human PC3 cells assessed as accumulation at S phase at 20 uM after 24 hrs by propidium iodide-staining based FACS analysis (reference value: 44 %); assay type: functional; summary of the method: as §2

## N#CCc1ccc(Nc2ncnc3ccc(-c4ccc5[nH]ccc5c4)cc23)cc1
Mus musculus [1]
  Activity: 20.14 g
MCF7 [2]
  Activity: 20%
MCF7 [3]
  Activity: 1%
MCF7 [4]
  Activity: 7%
MCF7 [5]
  Activity: 15%
[6]
  Activity: 30%
MCF7 [7]
  Activity: 12%
Mus musculus [8]
  Activity: 21 g
MCF7 [9]
  Activity: 44%
[10]
  Activity: 6%
[11]
  Activity: 44%
Mus musculus [12]
  Activity: Non-Toxic

## N#CCc1ccc(Nc2ncnc3ccc(-c4cncc5ccccc45)cc23)cc1
[13]
  Activity: 20%
PC-3
  Activity: 26%
